Measurements from ChEMBL document CHEMBL1131571, “Potent, selective, and orally bioavailable tricyclic pyridyl acetamide N-oxide inhibitors of farnesyl protein transferase with enhanced in vivo antitumor activity” (J Med Chem, 1998).

Experiments:
[1] = Oral bioavailability in mouse; assay type: ADME, organism-based; details: in vivo
Summary of the method: (§1)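 Mice received a single 25 mg/kg dose, as HCl salt in 20% hydroxypropyl-β-cyclodextrin, either orally or iv by tail vein. Blood was taken by cardiac puncture after CO2 euthanasia at nine times from 2 min to 24 h, with two mice per time point. Serum was acetonitrile-precipitated and quantified by HPLC-APCI tandem MS. AUC was derived by the linear trapezoidal rule on mean concentrations. Bioavailability is the oral/iv AUC ratio, from different animals. Cmax is the highest mean oral concentration. Half-life was estimated graphically after iv dosing.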

DLD-1 [2] = assay: The inhibition of growth of solid tumor in DLD-1 model was measured at 50 mg/kg after po administration. p<0.01; assay type: functional; details: Homo sapiens
[3] = maximum concentration was measured when administered through oral route in mice; assay type: ADME, organism-based; set-up: route oral; details: mouse, in vivo; summary of the method: as §1
DLD-1 [4] = assay: The inhibition of growth of solid tumor in DLD-1 model was measured at 10 mg/kg after po administration. 0.01<p<0.025; assay type: functional; details: Homo sapiens
[5] = Biological half life was measured when given iv route in mice; assay type: ADME, organism-based; details: mouse, in vivo; summary of the method: as §1
[6] = Inhibition of Geranylgeranyl transferase; set-up: species or system Homo sapiens
Summary of the method: (§2)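 Radiometric transfer assays measuring trichloroacetic acid-precipitable label. FPT: [3H]farnesyl from [3H]farnesyl pyrophosphate onto Ha-Ras-CVLS. GGPT-1: [3H]geranylgeranyl from [3H]geranylgeranyl diphosphate onto Ha-Ras-CVLL.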

[7] = biological target: Protein farnesyltransferase (Homo sapiens, UniProt P49354+P49356); assay: Inhibition of Farnesyltransferase; assay type: protein-complex assay; summary of the method: as §2
[8] = Area under the concentration time curve (AUC) taken for 0-24 hr was measured when administered through oral route in mice; assay type: ADME, organism-based; set-up: time < 24 hr, route oral; details: mouse, in vivo; summary of the method: as §1
COS-1 = assay: Inhibitory activity was measured against COS cell; assay type: functional, cell-based, Cercopithecidae; details: Chlorocebus aethiops
Summary of the method: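 Inhibition of intracellular H-Ras processing, measured in transfected Cos cells.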

[9] = Area under the concentration time curve (AUC) taken for 0-24 hr was measured when administered through iv route in mice; assay type: ADME, organism-based; set-up: time < 24 hr, route intravenous; details: mouse, in vivo; summary of the method: as §1
DLD-1 [10] = assay: The inhibition of growth of solid tumor in DLD-1 model was measured at 10 mg/kg after po administration. 0.05<p<0.1; assay type: functional; details: Homo sapiens
DLD-1 [11] = assay: The inhibition of growth of solid tumor in DLD-1 model was measured at 10 mg/kg after po administration. 0.1<p<0.25; assay type: functional; details: Homo sapiens
DLD-1 [12] = assay: The inhibition of growth of solid tumor in DLD-1 model was measured at 50 mg/kg after po administration. 0.01<p<0.025; assay type: functional; details: Homo sapiens

Row | SMILES | bioavailability [1] [%] | inhibition in vivo at 50 mg/kg (DLD-1 [2]) [%] | Cmax [3] [ng/mL] | inhibition in vivo at 10 mg/kg (DLD-1 [4]) [%] | half-life [5] [min] | IC50 [6] [nM] | IC50 [7] [nM] | AUC at 24 h [8] [ng·h/mL] | IC50 (COS-1) [nM] | AUC at 24 h [9] [ng·h/mL] | inhibition in vivo at 10 mg/kg (DLD-1 [10]) [%] | inhibition in vivo at 10 mg/kg (DLD-1 [11]) [%] | inhibition in vivo at 50 mg/kg (DLD-1 [12]) [%]
1 | O=C(Cc1cc[n+]([O-])cc1)N1CCC(=C2c3ccc(Cl)cc3CCc3cc(Br)cnc32)CC1 | 75 | 40 | 10000 | 28 | 48 | 38000 |  |  |  |  |  |  | 
2 | O=C(Cc1cc[n+]([O-])cc1)N1CCC(C2c3ccc(Cl)cc3C=C(Br)c3cc(Br)cnc32)CC1 (stereo unspecified) | 100 | 70 | 12000 | 52 | 82.2 | > 33000 | 40 | 84900 | 600 | 43700 |  |  | 
3 | O=C(Cc1cc[n+]([O-])cc1)N1CCC(C2c3ccc(Cl)cc3C=Cc3cc(Br)cnc32)CC1 (stereo unspecified) | 100 | 37 | 11000 |  | 26.6 | > 38000 | 30 | 19000 | 700 | 18600 | 21 |  | 
4 | O=C(Cc1cc[n+]([O-])cc1)N1CCC(C2c3ccc(Cl)cc3CCc3cc(Br)cnc32)CC1 (stereo unspecified) | 38 |  | 10000 |  | 46 | > 38000 | 40 | 4100 | 400 | 10600 |  | 38 | 60
